Test results from ChEMBL document CHEMBL1127514, “Retinobenzoic acids. 6. Retinoid antagonists with a heterocyclic ring” (1994).
Calls of active or inactive are those of the source. The calls are words filed in the database; no cut-off is given here.

Legend:
HL-60 [1] = assay: The ability to induce differentiation of human promyelocytic leukemia cell line HL-60 to mature granulocytes was determined by nitro blue tetrazolium (NBT) reduction assay; assay type: functional; settings: read-out: ED50 (the source's name)
Outline: (§1)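 HL-60 cells grown in RPMI1640 with 5% FCS and antibiotics were seeded at about 8×10^4 cells/mL. Compounds were added from 2 mM ethanol stocks (final ethanol below 0.5%; ethanol-only controls) and cells incubated 4 days. Percent differentiated cells was scored by NBT reduction (0.2% NBT plus TPA 200 ng/mL, 20 min, 37 °C; formazan-positive cells counted, minimum 200 cells). Assays were run at least twice, and ED50 was obtained by the van der Waerden method.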

HL-60 [2] = assay: The ability to induce differentiation of human promyelocytic leukemia cell line HL-60 to mature granulocytes relative to retinoic acid was determined by nitro blue tetrazolium (NBT) reduction assay; assay type: functional
Outline: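 HL-60 cells in RPMI1640 with 5% FCS, 37 °C, 5% CO2, seeded at about 8×10^4 cells/mL. Compounds were added from 2 mM ethanol stocks (final ethanol below 0.5%) and cells incubated 4 days. NBT reduction (0.2% NBT, TPA 200 ng/mL, 20 min, 37 °C) was scored on ≥200 cells. ED50 was calculated by van der Waerden; the value is the retinoic acid ED50 divided by the compound ED50 from concurrent runs, ×100.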

HL-60 [3] = assay: The ability to induce differentiation of human promyelocytic leukemia cell line HL-60 to mature granulocytes was determined by nitro blue tetrazolium (NBT) reduction assay; Inactive; assay type: functional, cell-based; outline: as §1

Structure (SMILES) | EC50 (HL-60 [1]) [nM] | Relative activity (HL-60 [2]) | ED50 (HL-60 [3])
CC1=C(/C=C/C(C)=C/C=C/C(C)=C/C(=O)O)C(C)(C)CCC1 [TRETINOIN] | 2.4 | 100 | 
Cn1c(-c2ccc(C(=O)O)cc2)nc2cc3c(cc21)C(C)(C)CCC3(C)C | 3.4 | 65 | 
CC1(C)CCC(C)(C)c2cc3c(cc21)nc(-c1ccc(C(=O)O)cc1)n3-c1ccccc1 |  |  | inactive
CN1C(=O)CC(c2ccc(C(=O)O)cc2)=Nc2cc3c(cc21)C(C)(C)CCC3(C)C | 530 | 0.43 | 
CC1(C)CCC(C)(C)c2cc3c(cc21)Nc1ccccc1C(c1ccc(C(=O)O)cc1)N3 (stereo unspecified) | > 10000 | < 0.01 | 
CC1(C)CCC(C)(C)c2cc3c(cc21)N=C(c1ccc(C(=O)O)cc1)CC(=O)N3 |  |  | inactive
CC1(C)CCC(C)(C)c2cc(NC(=O)c3ccc(C(=O)O)cc3)ccc21 [TAMIBAROTENE] | 0.79 | 350 | 
CN1c2cc3c(cc2N=C(c2ccc(C(=O)O)cc2)c2ccccc21)C(C)(C)CCC3(C)C |  |  | inactive
CC1(C)CCC(C)(C)c2cc3c(cc21)NC(=O)CN(c1ccc(C(=O)O)cc1)C3=O |  |  | inactive
CC1(C)CCC(C)(C)c2cc3[nH]c(-c4ccc(C(=O)O)cc4)nc3cc21 | 320 | 0.7 | 
CC(C)n1c(-c2ccc(C(=O)O)cc2)nc2cc3c(cc21)C(C)(C)CCC3(C)C | > 10000 | < 0.01 | 
CCn1c(-c2ccc(C(=O)O)cc2)nc2cc3c(cc21)C(C)(C)CCC3(C)C | 46 | 4.9 | 
CC1(C)CCC(C)(C)c2cc3c(cc21)nc(-c1ccc(C(=O)O)cc1)n3Cc1ccccc1 |  |  | inactive
